The source of these data is ChEMBL document CHEMBL4673285, “Design, Synthesis, and Biological Evaluation of Linear Aliphatic Amine-Linked Triaryl Derivatives as Potent Small-Molecule Inhibitors of the Programmed Cell Death-1/Programmed Cell Death-Ligand 1 Interaction with Promising Antitumor Effects In Vivo” (J Med Chem, 2020).

Data set [1] in a line: Cytotoxicity against human PBMC cells assessed as reduction in cell viability incubated for 24 hrs by Cell-titer glo Luminescent assay. Type of data set: cell-based. The conditions noted are these: dose 3.125-100 µM. An outline of the steps:
(§1)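 Cells (Raji, RAW 264.7 or donor PBMCs) plated at 1 × 10⁴ per well in medium with 10% FBS. Treated for 24 h at 37 °C, 5% CO₂ with 100, 50, 25, 12.5, 6.25 or 3.125 μM compound, or buffer containing 0.2% DMSO. Viability read by CellTiter-Glo luminescence; killing rate = (1 − RLU compound/RLU control) × 100%; triplicate, mean ± SEM.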

The subject of data set [2] is Raji. Briefly: Cytotoxicity against human Raji cells assessed as reduction in cell viability incubated for 24 hrs by Cell-titer glo Luminescent assay. Type of data set: cell-based. An outline of the steps:
as §1

Data set [3] in a line: Cytotoxicity against human PBMC cells assessed as reduction in cell viability at 100 uM incubated for 24 hrs by Cell-titer glo Luminescent assay relative to control. Type of data set: cell-based. Summed up: as §1
For data set [4], the system named is RAW264.7. The data set is described as follows: Cytotoxicity against mouse RAW264.7 cells assessed as reduction in cell viability incubated for 24 hrs by Cell-titer glo Luminescent assay. The conditions noted are these: RAW264.7, 24 h. Type of data set: cell-based. An outline of the steps: as §1
Data set [5] in a line: Cytotoxicity against human PBMC cells assessed as reduction in cell viability at 6.3 uM incubated for 24 hrs by Cell-titer glo Luminescent assay. Type of data set: cell-based. Summed up:
as §1

The nature of data set [6]: Acute toxicity in C57BL/6J mouse xenografted with MC38 cells assessed as behavior changes at 15 mg/kg, ip QD for 3 week. Type of data set: organism-based. The conditions noted are these: in vivo, 504 h, time 3 weeks.
The target in data set [7] is T1, Programmed cell death 1 ligand 1 (Homo sapiens, UniProt Q9NZQ7). The data set is described as follows: Inhibition of human PD-L1 cocultured in PBMC cells assessed as inhibition of PD1/PDL1 interaction mediated increase in IFN-gamma secretion at 0.1 uM incubated for 72 hrs by ELISA relative to control. Type of data set: cell-based. An outline of the steps: (§2)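 Healthy-donor PBMCs, 1 × 10⁵ per well in RPMI 1640 with 10% FBS, stimulated with anti-CD3/anti-CD28 (1:1, 0.8 μg/mL final) plus PD-L1/Fc at 10 μg/mL final. Compound added at 0.1 or 1 μM final and cocultured 72 h at 37 °C, 5% CO₂. Supernatant IFN-γ measured by ELISA; quadruplicate, mean ± SEM.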
T1 sequence (Q9NZQ7 whole entry): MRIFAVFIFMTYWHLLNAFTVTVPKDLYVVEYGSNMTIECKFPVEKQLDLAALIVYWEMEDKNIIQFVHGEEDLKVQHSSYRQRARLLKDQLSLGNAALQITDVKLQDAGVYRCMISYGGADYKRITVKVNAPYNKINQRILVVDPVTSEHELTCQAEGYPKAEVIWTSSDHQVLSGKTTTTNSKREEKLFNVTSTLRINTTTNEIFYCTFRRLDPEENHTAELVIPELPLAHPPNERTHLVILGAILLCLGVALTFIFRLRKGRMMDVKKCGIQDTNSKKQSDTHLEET
(An ELISA detects its analyte on a solid surface through an enzyme-linked reagent.)

Data set [8] has as its target T1, Programmed cell death 1 ligand 1. The data set is described as follows: Binding affinity to biotinylated human AVI-PD-L1 by biolayer interferometry. An outline of the steps:
(§3)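 Biotinylated human PD-L1/AVI at 10 μg/mL loaded on streptavidin biosensors for 300 s, then baselined. Association with compound at 20 to 0.3125 nM plus 0 nM for 180 s, then dissociation in buffer for 300 s. Data globally fitted to a 1:1 model to give ka and kdis; apparent affinity taken as their ratio.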

Data set [9] in a line: Plasma concentration in male Sprague-Dawley rat at 15 mg/kg, po measured up to 24 hrs by LC-MS/MS analysis. Type of data set: ADME, organism-based. An outline of the steps: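 Male Sprague Dawley rats (n = 6, 6−8 weeks, 200−300 g) given a single 15 mg/kg oral dose in 25% MPD/10% RH40/65% water. Blood sampled at 0.25, 0.5, 1, 2, 4, 8, 24 h into EDTA-K2 and spun to plasma; LC−MS/MS analysis, quantifiable limit 0.5 ng/mL.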

The nature of data set [10]: Clearance in male Sprague-Dawley rat at 4 mg/kg, iv measured up to 24 hrs by LC-MS/MS analysis. Type of data set: ADME, organism-based. Conditions: in vivo. Summed up:
(§4)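 Male Sprague Dawley rats (n = 6, 6−8 weeks, 200−300 g), single 4 mg/kg iv dose in 25% MPD/10% RH40/65% water, freshly prepared. About 0.2 mL blood drawn at 0.08, 0.25, 0.5, 1, 2, 4, 8, 24 h into EDTA-K2, centrifuged 4000g 5 min at 4 °C; plasma assayed by LC−MS/MS; noncompartmental parameters reported as mean ± SD.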

Data set [11] has as its target T1, Programmed cell death 1 ligand 1. Briefly: Binding affinity to human PD-L1 expressed in CHOK1 cells assessed as inhibition of PD1/PDL1 protein-protein interaction at 500 nM incubated for 30 mins by flow cytometry analysis. Type of data set: cell-based. The conditions noted are these: CHO-K1. Summed up: (§5)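 CHO-K1-hPD-L1 cells, 5 × 10⁵ per tube in PBS with 2% FBS, incubated with hPD-1/Fc (10 μg/mL final) at 4 °C for 30 min. Compound added at 500 nM final and incubated a further 30 min at 4 °C, then stained with APC anti-human IgG Fc. Percentage of hPD-1-bound cells read by flow cytometry. Blocking efficacy calculated against a no-inhibitor positive control and parental CHO-K1 negative control.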

The target is the same in data set [12]. The data set is described as follows: Binding affinity to human PD-L1 expressed in CHOK1 cells assessed as inhibition of PD1/PDL1 protein-protein interaction at 500 nM incubated for 30 mins by flow cytometry analysis relative to control. Type of data set: cell-based. Conditions: CHO-K1. An outline of the steps:
as §5

The nature of data set [13]: Cytotoxicity against human PBMC cells assessed as reduction in cell viability up to 100 uM incubated for 24 hrs by Cell-titer glo Luminescent assay. Type of data set: cell-based. An outline of the steps: as §1
The nature of data set [14]: AUC (0 to infinity) in male Sprague-Dawley rat plasma at 4 mg/kg, iv measured up to 24 hrs by LC-MS/MS analysis. Type of data set: ADME, organism-based. More on the design: route intravenous, dose 4 mg/kg, time <=24. An outline of the steps:
as §4

Data set [15] has as its target T1, Programmed cell death 1 ligand 1. Briefly: Binding affinity to biotinylated human AVI-PD-L1 assessed as dissociation rate constant by biolayer interferometry. (In general: BLI is a label-free optical method that tracks binding on a fibre tip over time.)
For data set [16], the system named is Raji. Briefly: Cytotoxicity against human Raji cells assessed as reduction in cell viability at 3.125 uM incubated for 24 hrs by Cell-titer glo Luminescent assay. Type of data set: cell-based. Summed up:
as §1

Data set [17] in a line: AUClast in male Sprague-Dawley rat at 4 mg/kg, iv measured up to 24 hrs by LC-MS/MS analysis. Conditions: in vivo. On the set-up: route intravenous, dose 4 mg/kg, time <=24. Type of data set: ADME, organism-based. An outline of the steps:
as §4

Data set [18] deals with RAW264.7. The data set is described as follows: Cytotoxicity against mouse RAW264.7 cells assessed as reduction in cell viability at 3.125 to 100 uM incubated for 24 hrs by Cell-titer glo Luminescent assay. Type of data set: cell-based. Conditions: raw264.7, 24 h, dose 3.125-100 µM. An outline of the steps:
as §1

The nature of data set [19]: MRT (0 to infinity) in male Sprague-Dawley rat at 4 mg/kg, iv measured up to 24 hrs by LC-MS/MS analysis. Type of data set: ADME, organism-based. Conditions: in vivo. Summed up:
as §4

Data set [20] in a line: Acute toxicity in C57BL/6J mouse xenografted with MC38 cells assessed as change in body weight at 15 mg/kg, ip QD for 3 week. Conditions: in vivo, 504 h, time 3 weeks. Type of data set: organism-based. Summed up:
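Female PD-1-humanized C57BL/6J-Pdcd1^{em1(hPDCD1)/Smoc} mice, six weeks old, were acclimated 1 week. They were given 1 × 10⁶ MC38 cells (mouse PD-L1 knockout, human PD-L1 knock-in) s.c. near the hind-leg groin. Mice were randomised at 50−150 mm³ tumour volume (6 per group) and dosed 15 mg/kg ip once daily for 3 weeks. Vehicle was 0.8% DMSO/7.5% RH40 in saline. Body weight was measured twice weekly.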

Data set [21] is described as follows: Initial plasma concentration in male Sprague-Dawley rat plasma at 4 mg/kg, iv measured up to 24 hrs by LC-MS/MS analysis. Type of data set: ADME, organism-based. An outline of the steps:
as §4

A short description of data set [22]: Volume of distribution at steady state in male Sprague-Dawley rat at 4 mg/kg, iv measured up to 24 hrs by LC-MS/MS analysis. Type of data set: ADME, organism-based. The conditions noted are these: in vivo, read-out: Vdss. An outline of the steps:
as §4

The target of data set [23] is T1, Programmed cell death 1 ligand 1. Briefly: Inhibition of human PD-L1 cocultured in PBMC cells assessed as inhibition of PD1/PDL1 interaction mediated increase in IFN-gamma secretion at 1 uM incubated for 72 hrs by ELISA relative to control. Type of data set: cell-based. Summed up: as §2
For data set [24] the target is unchanged. The data set is described as follows: Binding affinity to biotinylated human AVI-PD-L1 assessed as association constant by biolayer interferometry. Summed up: as §3
Data set [25] in a line: AUC (extrapolated) in male Sprague-Dawley rat at 4 mg/kg, iv measured up to 24 hrs by LC-MS/MS analysis. Type of data set: ADME, organism-based. The conditions noted are these: in vivo. Summed up:
as §4

The nature of data set [26]: Acute toxicity in C57BL/6J mouse xenografted with MC38 cells assessed as mortality at 15 mg/kg, ip QD for 3 week. Type of data set: organism-based. Conditions: in vivo, 504 h, time 3 weeks.
The nature of data set [27]: Half-life in male Sprague-Dawley rat at 4 mg/kg, iv measured up to 24 hrs by LC-MS/MS analysis. Type of data set: ADME, organism-based. Conditions: in vivo. An outline of the steps: as §4
The test system of the next data set is MC-38. Briefly: Antitumor activity against mouse MC38 cells xenografted in PD-L1 knockout/PD1 knock-in C57BL/6J mouse assessed as tumor growth inhibition at 15 mg/kg, ip QD for 3 weeks measured after day 21. Type of data set: functional. On the set-up: scale not given: the % may be the effect or the level left.
A short description of data set [28]: Dose normalized AUClast in male Sprague-Dawley rat at 4 mg/kg, iv measured up to 24 hrs by LC-MS/MS analysis. Type of data set: ADME, organism-based. Conditions: in vivo. An outline of the steps: as §4

Calls of active or inactive are those of the source. The rule behind the calls is not given here.

Broadly, the EC50 is the midpoint of the concentration-response curve. For `COc1nc(NCc2cccc(-c3ccccc3)c2C)ccc1CNCCNC(C)=O`, the values for the Activity entry in data set [1], in data set [3] and in [5] were “Toxic”, 100% and “Non-Toxic”, respectively. The concentration for a half-maximal effect (EC50) in the data set with Raji [2] amounted to 13.8 µM; in the data set with RAW264.7 [4], 6.97 µM.

As usually defined, the inhibition is the relative decrease from the control value, in per cent. As usually defined, the clearance is the rate of elimination divided by the concentration. By AUC(0-inf) is commonly meant the area under the concentration-time curve extrapolated to infinity. By AUC(0-t) is commonly meant the area under the concentration-time curve up to a stated or last time point. The MRT inf is the average time that molecules of a dose stay in the body. Usually half-life stands for how long it takes for the measured level to halve. With `Cc1cc(CN[C@H](CO)C(=O)O)c(OCc2cncc(C#N)c2)cc1NCc1cccc(-c2ccccc2)c1C`, the Activity entry (in data set [6]; in data set [13]; in the data set with Raji [16]; in the data set on RAW264.7 [18]; in data set [20]; in [26]) was “Non-Toxic” in each case. In addition, the Activity in the data set with MC-38 is recorded as 61.7%; in data set [5], “Non-Toxic”. Besides, the inhibition in [7] was found to be 72.9%; in [23] it was 56.8%. For the same molecule, the Dissociation constant (KD) in [8] is 1.62 10^-11M. This molecule came in with a concentration at 24 h in data set [9] of 0.5 ng/mL. In data set [10], this molecule gave a clearance of 74.5 mL/min/kg. Also, the outcome in data set [11] was Active. Also, in data set [12], the Efficacy came to 97.5%. The molecule also yielded an AUC(0-inf) in data set [14] of 908 ng·h/mL. The koff in data set [15] is 3.53 10^-5/s. Moreover, the area under the curve AUC(0-t) at 24 h in data set [17] stood at 905 ng·h/mL. In [19], the mean residence time (MRT inf) was found to be 29.2 min. For the same molecule, the C0 at 24 h in [21] came out at 4370 ng/mL. In addition, the Vd in [22] was found to be 2.17 L/kg. Moreover, in data set [24], the association rate constant (kon) is 2.17 10^6/M/s. Further, the “%AUCextra” value in data set [25] is reported as 0.283%. Besides, in [27], the half-life was 82.8 min. Further, in data set [28], the AUClast/dose amounted to 226 ng·kg·h/mL/mg.
